Reference: ChEMBL document CHEMBL2029254, “Use of libraries to access new chemical space: applications to CRTH2” (Bioorg Med Chem Lett, 2012)

Key:
[1] = molecular target: T1, Prostaglandin D2 receptor 2 (Homo sapiens) (UniProt Q9Y5Y4); assay: Displacement of [3H]PGD2 from human CRTH2 receptor expressed in CHO cell membrane at 2.8 uM after 120 mins by scintillation counting; format: cell membranes
T1 sequence (whole entry): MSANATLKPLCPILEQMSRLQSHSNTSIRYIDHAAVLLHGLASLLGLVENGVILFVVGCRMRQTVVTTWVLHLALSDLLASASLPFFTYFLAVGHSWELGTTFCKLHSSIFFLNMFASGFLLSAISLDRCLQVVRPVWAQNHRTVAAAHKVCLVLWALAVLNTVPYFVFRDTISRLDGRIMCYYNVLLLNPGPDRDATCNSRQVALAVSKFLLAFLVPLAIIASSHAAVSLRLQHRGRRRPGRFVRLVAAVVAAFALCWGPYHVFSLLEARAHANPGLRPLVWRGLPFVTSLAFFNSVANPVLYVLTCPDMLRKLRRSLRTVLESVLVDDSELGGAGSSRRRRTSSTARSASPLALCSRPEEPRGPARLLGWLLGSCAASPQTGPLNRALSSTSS

[2] = molecular target: T2, Prostaglandin D2 receptor 2 (Homo sapiens, UniProt Q9Y5Y4); assay: Displacement of [3H]PGD2 from human CRTH2 receptor expressed in CHO cell membrane after 120 mins by scintillation counting; format: cell membranes
T2 sequence (Q9Y5Y4 whole entry): T1 sequence (whole entry)
Summary of the method: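 Ki derived from the displacement IC50 by the Cheng–Prusoff relationship, using the KD and radioligand concentration supplied by the analyser. Values are geometric means of three or more independent determinations.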

## CCc1nn(CC(=O)O)c(CC)c1Cc1ccc2ccccc2c1
[1]
  inhibition: > 40%
[2]
  Ki: 631 nM

## CCc1nn(Cc2cccc(Br)c2)c(CC)c1CC(=O)O
[1]
  inhibition: > 40%
[2]
  Ki: 563 nM

## CCc1nn(Cc2cc(Cl)ccc2Cl)c(CC)c1CC(=O)O
[1]
  inhibition: > 40%
[2]
  Ki: 623 nM

## O=C(O)COc1ccccc1COc1ccc(F)cc1C1CC1
[1]
  inhibition: > 40%
[2]
  Ki: 591 nM

## Cc1ccc2cccc(OCc3ccccc3OCC(=O)O)c2n1
[1]
  inhibition: > 40%
[2]
  Ki: 492 nM

## CCc1nn(Cc2ccc3ccccc3c2)c(CC)c1CC(=O)O
[1]
  inhibition: > 40%
[2]
  Ki: 574 nM

## Cc1ccc(Cl)cc1OCc1ccccc1OCC(=O)O
[1]
  inhibition: > 40%
[2]
  Ki: 520 nM

## O=C(O)Cn1cnc2c1CCN(C(=O)c1csc(-c3ccccc3)n1)C2
[1]
  inhibition: > 40%
[2]
  Ki: 752 nM

## CCCNC(=O)c1ccccc1OCc1cccc(C)c1OCC(=O)O
[1]
  inhibition: > 40%
[2]
  Ki: 333 nM

## O=C(O)COc1ccccc1COc1ccc(Cl)cc1-c1ccno1
[1]
  inhibition: > 40%
[2]
  Ki: 247 nM
